Bioassay records as filed in PubChem.
M5 ag = agonists of human muscarinic M5 receptor (CHRM5); activation, % at 3 µM; P08912; CHO-K1 hM5 cells, Fluo-8 calcium fluorescence; 0% DMSO wells, 100% maximal acetylcholine response; AID 624037; 0.19% of 360,000 active;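 active = activation above the run's mean over test compounds plus 3 SD, cut at about 23% in these data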;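 also: signal is peak over basal fluorescence ratio across the kinetic read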
Target sequence (P08912 whole entry, looked up): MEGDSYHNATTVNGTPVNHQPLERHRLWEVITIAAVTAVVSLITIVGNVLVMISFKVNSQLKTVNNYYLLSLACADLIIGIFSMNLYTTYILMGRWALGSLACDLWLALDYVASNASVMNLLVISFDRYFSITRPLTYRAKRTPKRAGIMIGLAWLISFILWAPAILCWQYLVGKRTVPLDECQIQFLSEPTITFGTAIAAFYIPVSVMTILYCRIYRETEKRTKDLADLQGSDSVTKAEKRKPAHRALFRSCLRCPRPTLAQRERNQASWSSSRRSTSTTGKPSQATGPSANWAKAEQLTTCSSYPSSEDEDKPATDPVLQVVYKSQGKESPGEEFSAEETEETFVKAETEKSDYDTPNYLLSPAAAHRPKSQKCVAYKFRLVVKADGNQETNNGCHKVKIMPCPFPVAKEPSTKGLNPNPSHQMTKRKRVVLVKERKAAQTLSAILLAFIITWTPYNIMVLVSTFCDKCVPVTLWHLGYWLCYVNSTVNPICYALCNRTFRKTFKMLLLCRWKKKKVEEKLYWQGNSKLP
CHRM4 agonist = agonists of human muscarinic M4 receptor (CHRM4); P08173; CHO-K1 hM4/Gqi5, Fluo-8 calcium fluorescence; vehicle 0%, full acetylcholine response 100%; activation, % at 3 µM; 0.14% of 360,000 active; AID 624127;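 active = activation above the run mean over all test wells plus 3 SD, cut at about 32% in these data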;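 also: peak over basal fluorescence ratio per well then scaled between controls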
CHRM5 antagonist = CHRM5 antagonism in calcium assay; P08912; CHO-hM5 cells, Fluo-8 calcium fluorescence, ACh EC80; inhibition, % at 3 µM; 0.59% of 360,000 active;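 active = inhibition above a per-plate cutoff, the mean of that plate's test compounds plus 3 SD, cut at about 27% in these data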
CHRM4 PAM = positive allosteric modulators of human muscarinic M4 receptor; 0.4% of 360,000 active; CHO-K1 hM4/Gqi5, Fluo-8 calcium fluorescence, ACh EC20; 0% = ACh EC20, 100% = maximal ACh; activation, % at 3 µM; P08173;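 active = activation above its plate's cutoff, the mean activation of sample wells plus 3 SD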
M5 PAM = positive allosteric modulators of human muscarinic M5 receptor; CHO-K1 hM5, Fluo-8 calcium, ACh EC20 PAM; 0% = ACh EC20, 100% = ACh EC100; activation, % at 3 µM; 0.3% of 360,000 active; P08912; AID 624038;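 active = activation above the run cutoff, the mean activation of all test compounds plus 3 SD, cut at about 18% in these data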
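System: CHO-K1 cell line with stable human muscarinic M5 receptor expression | Also added: EC20 acetylcholine as agonist stimulus | Compound: One concentration, 3 µM final (nominal) | Timing: Fluo-8 loading 80 min at 37 °C plus 30 min room temperature | Measured by: Fluo-8 calcium dye fluorescence, kinetic read | Read-out basis: % activation, ACh-normalized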
CHRM4 antagonist = CHRM4 antagonism in calcium assay; CHO-hM4 cells, ACh EC80, Fluo-8 calcium fluorescence; inhibition, % at 3 µM; AID 624125; 0.73% of 360,000 active;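 active = inhibition above its plate's cutoff, the mean inhibition of sample wells plus 3 SD, cut at about 27% in these data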
Numbers stand for hits. The list is not random: actives were taken first. Their share in the collection is about 1.8%.

`Cc1ccc(-c2nn(-c3ccccc3)cc2CN(Cc2ccccc2)C(=O)c2ccco2)o1` gave M5 ag inactive, CHRM4 agonist inactive, CHRM5 antagonist inactive, CHRM4 PAM inactive, M5 PAM inactive and CHRM4 antagonist 52.
CCC[N+]1(CC#CC(O)(c2ccccc2)C2CCCCC2)CCCCC1 (configuration not stated) was read as M5 ag inactive, CHRM4 agonist inactive, CHRM5 antagonist 99, CHRM4 PAM inactive, M5 PAM inactive and CHRM4 antagonist 97.
Screening CCCCOCCCNC(=O)C[C@@H]1C[C@@]2(C(=O)OCC)CCCC=C2N(Cc2ccc3c(c2)OCO3)C1=O returned M5 ag inactive, CHRM4 agonist inactive, CHRM5 antagonist inactive, CHRM4 PAM inactive, M5 PAM inactive and CHRM4 antagonist inactive.
Screening CSc1cccc(NC(=O)C2C3C=CC4(O3)C2C(=O)N(CCN2CCOCC2)C4C(=O)NC2CCCCC2)c1 (configuration not stated) returned M5 ag inactive, CHRM4 agonist inactive, CHRM5 antagonist inactive, CHRM4 PAM inactive, M5 PAM inactive and CHRM4 antagonist inactive.
Screening O=C(COc1ccc(Cl)cc1Cl)NCCN1CCCC1 returned M5 ag inactive, CHRM4 agonist inactive, CHRM5 antagonist inactive, CHRM4 PAM inactive, M5 PAM inactive and CHRM4 antagonist inactive.
Screening CCOC(=O)NN=C1CN(S(=O)(=O)c2ccc(C)cc2)C1 returned M5 ag inactive, CHRM4 agonist inactive, CHRM5 antagonist inactive, CHRM4 PAM inactive, M5 PAM inactive and CHRM4 antagonist inactive.
`Cc1nnsc1C(=O)Nc1ccc(S(=O)(=O)N2CCCC(C)C2)cc1` (configuration not stated) gave M5 ag inactive, CHRM4 agonist inactive, CHRM5 antagonist inactive, CHRM4 PAM inactive, M5 PAM inactive and CHRM4 antagonist inactive.
Screening COc1ccc2sc(C)nc2c1NC(C)=O returned M5 ag inactive, CHRM4 agonist inactive, CHRM5 antagonist inactive, CHRM4 PAM inactive, M5 PAM inactive and CHRM4 antagonist inactive.
Cc1cnn(C(=O)Cn2nc(C(F)F)c(Br)c2C)c1 was read as M5 ag inactive, CHRM4 agonist inactive, CHRM5 antagonist inactive, CHRM4 PAM inactive, M5 PAM inactive and CHRM4 antagonist inactive.
For CCOC(=O)C1CCCN(C(=O)CCCn2c(=O)c3cccn3c3cccnc32)C1 (configuration not stated) the results were M5 ag inactive, CHRM4 agonist inactive, CHRM5 antagonist inactive, CHRM4 PAM inactive, M5 PAM inactive and CHRM4 antagonist inactive.
Nc1nc2c(nc(SCc3ccccc3Br)n2C2OC(CO)C(O)C2O)c(=O)[nH]1 (configuration not stated) was read as M5 ag inactive, CHRM4 agonist inactive, CHRM5 antagonist inactive, CHRM4 PAM inactive, M5 PAM inactive and CHRM4 antagonist inactive.
For CCCC(=O)N1CCN(c2nc3c(OC)ccc(Cl)c3s2)CC1 the results were M5 ag inactive, CHRM4 agonist inactive, CHRM5 antagonist inactive, CHRM4 PAM inactive, M5 PAM inactive and CHRM4 antagonist inactive.
Screening CC(=O)Nc1ccc(CN2CCN(C3CCCC3)C(CCO)C2)cc1 (configuration not stated) returned M5 ag inactive, CHRM4 agonist inactive, CHRM5 antagonist inactive, CHRM4 PAM inactive, M5 PAM inactive and CHRM4 antagonist 35.
For CC(Cc1ccccn1)NC(=O)c1ccc(OC2CCN(Cc3ccccn3)CC2)cc1 (configuration not stated) the results were M5 ag inactive, CHRM4 agonist inactive, CHRM5 antagonist inactive, CHRM4 PAM 18, M5 PAM inactive and CHRM4 antagonist inactive.
`Cc1onc(-c2c(Cl)cccc2Cl)c1C(=O)N=S(C)(=O)c1ccccc1` (configuration not stated) gave M5 ag inactive, CHRM4 agonist inactive, CHRM5 antagonist inactive, CHRM4 PAM inactive, M5 PAM inactive and CHRM4 antagonist inactive.
COc1ccc2c(c1)[C@H]1[C@H](CO2)[C@H](c2ccccc2)[C@]2(C)C(=O)Nc3ccc(C)cc3C(=O)N12 was read as M5 ag inactive, CHRM4 agonist inactive, CHRM5 antagonist inactive, CHRM4 PAM inactive, M5 PAM inactive and CHRM4 antagonist inactive.
For CCN(CC)CC(=O)NCC1(c2ccccc2)CCCC1 the results were M5 ag inactive, CHRM4 agonist inactive, CHRM5 antagonist inactive, CHRM4 PAM inactive, M5 PAM inactive and CHRM4 antagonist 39.
For Cc1onc(-c2ccccc2)c1C(=O)Nc1nnc(-c2ccncc2)s1 the results were M5 ag inactive, CHRM4 agonist inactive, CHRM5 antagonist inactive, CHRM4 PAM 31, M5 PAM inactive and CHRM4 antagonist inactive.
For Cc1cc(C)n2nc(S(=O)(=O)NC(C)(C)C)nc2n1 the results were M5 ag inactive, CHRM4 agonist inactive, CHRM5 antagonist inactive, CHRM4 PAM inactive, M5 PAM 19 and CHRM4 antagonist inactive.
For COc1cc(-c2n[nH]c(=S)n2/N=C/c2cccn2C)cc(OC)c1OC the results were M5 ag 50, CHRM4 agonist 51, CHRM5 antagonist inactive, CHRM4 PAM inactive, M5 PAM inactive and CHRM4 antagonist inactive.
Screening O=S(=O)(c1ccc(F)cc1)N1CC2CCCN2c2ccc(C(F)(F)F)cc21 (configuration not stated) returned M5 ag inactive, CHRM4 agonist inactive, CHRM5 antagonist inactive, CHRM4 PAM inactive, M5 PAM inactive and CHRM4 antagonist 39.
Screening Cc1ccc(Cl)cc1N1CCN(C(=O)c2ccccc2SCC(=O)N2CCCC2)CC1 returned M5 ag inactive, CHRM4 agonist inactive, CHRM5 antagonist inactive, CHRM4 PAM inactive, M5 PAM inactive and CHRM4 antagonist inactive.
`NC(=O)CC[C@H](NC(=O)c1ccc(F)cc1)C(=O)OCC(=O)Nc1ccc(N2CCOCC2)cc1` gave M5 ag inactive, CHRM4 agonist inactive, CHRM5 antagonist inactive, CHRM4 PAM 24, M5 PAM inactive and CHRM4 antagonist inactive.
Screening Cc1ccc(S(=O)(=O)NC(=O)NCCCCNC(=O)NS(=O)(=O)c2ccc(C)cc2)cc1 returned M5 ag inactive, CHRM4 agonist inactive, CHRM5 antagonist inactive, CHRM4 PAM inactive, M5 PAM 20.9 and CHRM4 antagonist inactive.
`O=C(N/N=C/c1cn(-c2cccs2)nc1-c1ccccc1)c1ccccc1Br` gave M5 ag inactive, CHRM4 agonist inactive, CHRM5 antagonist inactive, CHRM4 PAM inactive, M5 PAM inactive and CHRM4 antagonist inactive.
`O=C(/C=C/c1ccco1)N1CCC(Cc2ccccc2)CC1` gave M5 ag inactive, CHRM4 agonist inactive, CHRM5 antagonist inactive, CHRM4 PAM inactive, M5 PAM inactive and CHRM4 antagonist inactive.
Screening Cc1cc(C)c2nc(N(CCCN(C)C)C(=O)c3ccc4c(c3)OCCO4)sc2c1 returned M5 ag inactive, CHRM4 agonist inactive, CHRM5 antagonist inactive, CHRM4 PAM 29, M5 PAM inactive and CHRM4 antagonist inactive.
CCN1CCN(CCNC(=O)c2ccc(/C=C3/Sc4ccccc4N(Cc4ccccc4C)C3=O)cc2)CC1 was read as M5 ag inactive, CHRM4 agonist 33, CHRM5 antagonist inactive, CHRM4 PAM inactive, M5 PAM inactive and CHRM4 antagonist inactive.
For CCC1(CC)NC(=O)N(CC(=O)N2CCc3ccccc32)C1=O the results were M5 ag inactive, CHRM4 agonist inactive, CHRM5 antagonist inactive, CHRM4 PAM 18.7, M5 PAM 20.4 and CHRM4 antagonist inactive.
